MIC data for eleven compounds are collected here from ChEMBL document CHEMBL2086245, “Micelles catalyzed chemo- and regio-selective one pot and one step synthesis of 2,3,5,6-tetrakis(alkyl and arylsulfanyl)-1,4-benzoquinones and 2,5-diaminosubstituted-1,4-benzoquinones "In-Water" and their biological evaluation as antibacterial and antifungal agents” (Eur J Med Chem, 2012).

≈ marks a conversion by molar mass, not a printed value. Bounds are passed on as bounds.

Holding throughout (format): functional
For one test, the system named is Staphylococcus aureus. Briefly: Antibacterial activity against Staphylococcus aureus ATCC 25923 after 24 hrs by broth microdilution method. The method, boiled down:
(§1)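 NCCLS broth microdilution in Mueller-Hinton broth, 96-well plates. Initial inoculum 1-5 × 10^3 cells/mL. Incubated in a moist chamber at 35 °C for 24 h, then absorbance read at 492 nm. MIC taken as the concentration giving 90% growth inhibition relative to the growth control.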

In the next test the test system is Escherichia coli. Put plainly: Antibacterial activity against Escherichia coli ATCC 9637 after 24 hrs by broth microdilution method. The method, boiled down:
as §1

A further test concerns Pseudomonas aeruginosa. Briefly: Antibacterial activity against Pseudomonas aeruginosa ATCC BAA-427 after 24 hrs by broth microdilution method. The method, boiled down: as §1
Another test relates to Klebsiella pneumoniae. Put plainly: Antibacterial activity against Klebsiella pneumoniae ATCC 27736 after 24 hrs by broth microdilution method. The method, boiled down:
as §1

Another test has as its system Aspergillus fumigatus. Briefly: Antifungal activity against Aspergillus fumigatus after 72 hrs by broth microdilution method. In outline:
(§2)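 NCCLS broth microdilution in MOPS-buffered RPMI 1640, 96-well plates. Inoculum 1-5 × 10^3 cells/mL, moist chamber, 35 °C. Absorbance at 492 nm read at 48 h (C. albicans, C. parapsilosis), 72 h (C. neoformans, S. schenckii, A. fumigatus) or 96 h (T. mentagrophytes). MIC defined as 90% growth inhibition versus growth control.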

The test system of another test is Sporothrix schenckii. Put plainly: Antifungal activity against Sporothrix schenckii after 72 hrs by broth microdilution method. The method, boiled down: as §2
In a further test the test system is Candida parapsilosis. Put plainly: Antifungal activity against Candida parapsilosis ATCC 22019 after 48 hrs by broth microdilution method. To be noted: Lodderomyces parapsilosis, ATCC 22019, 48 h. The method, boiled down: as §2
A further test concerns Cryptococcus neoformans. Briefly: Antifungal activity against Cryptococcus neoformans after 72 hrs by broth microdilution method. The method, boiled down: as §2
In test [1] the test system is Trichophyton mentagrophytes. Briefly: Antifungal activity against Trichophyton mentagrophytes after 96 hrs by broth microdilution method. The method, boiled down:
as §2

The subject of the next test is Candida albicans. Put plainly: Antifungal activity against Candida albicans after 48 hrs by broth microdilution method. The method, boiled down: as §2

Regarding GENTAMICIN, the MIC in the test with Staphylococcus aureus amounted to 1.56 µg/mL; in the test on Escherichia coli, 1.56 µg/mL; in the test with Pseudomonas aeruginosa, 0.39 µg/mL; against Klebsiella pneumoniae, 1.56 µg/mL.

On to `O=C1C(Cl)=C(N2CCCCC2)C(=O)C(Cl)=C1N1CCCCC1`, for which the MIC with Staphylococcus aureus (ATCC 25923, 24 h) was more than 50 µg/mL; in the test with Aspergillus fumigatus it was more than 50 µg/mL; with Escherichia coli (ATCC 9637, 24 h) it was more than 50 µg/mL; in the test on Sporothrix schenckii it was 25 µg/mL (≈ 72.8 µM); in the test with Candida parapsilosis it was 25 µg/mL (≈ 72.8 µM); against Cryptococcus neoformans, 25 µg/mL (≈ 72.8 µM). Further, the MIC in test [1] is 12.5 µg/mL (≈ 36.4 µM); against Candida albicans, 25 µg/mL (≈ 72.8 µM); against Pseudomonas aeruginosa (ATCC BAA-427, 24 h), more than 50 µg/mL; in the test with Klebsiella pneumoniae (ATCC 27736, 24 h), more than 50 µg/mL.

As to `CC1(C)S[C@@H]2[C@H](NC(=O)[C@H](N)c3ccccc3)C(=O)N2[C@H]1C(=O)O` [AMPICILLIN], the MIC in the test on Staphylococcus aureus (ATCC 25923, 24 h) is 12.5 µg/mL (≈ 35.8 µM); in the test on Escherichia coli (ATCC 9637, 24 h), 12.5 µg/mL (≈ 35.8 µM); in the test with Pseudomonas aeruginosa (ATCC BAA-427, 24 h), more than 50 µg/mL; with Klebsiella pneumoniae (ATCC 27736, 24 h), more than 50 µg/mL.

`O=C1C(O)=C(Sc2cccc3ccccc23)C(=O)C(Sc2cccc3ccccc23)=C1Sc1cccc2ccccc12`: the MIC in the test on Staphylococcus aureus (ATCC 25923, 24 h) is more than 50 µg/mL; in the test on Aspergillus fumigatus it was more than 50 µg/mL; against Escherichia coli (ATCC 9637, 24 h) it was more than 50 µg/mL; against Sporothrix schenckii it was more than 50 µg/mL; with Candida parapsilosis, 25 µg/mL (≈ 41.8 µM); against Cryptococcus neoformans, 25 µg/mL (≈ 41.8 µM). Besides, the MIC in test [1] was 50 µg/mL (≈ 83.5 µM); against Candida albicans, 25 µg/mL (≈ 41.8 µM); in the test on Pseudomonas aeruginosa (ATCC BAA-427, 24 h), more than 50 µg/mL; in the test on Klebsiella pneumoniae (ATCC 27736, 24 h) it was more than 50 µg/mL.

Consider `Cc1ccc(SC2=C(Sc3ccc(C)cc3)C(=O)C(Sc3ccc(C)cc3)=C(Sc3ccc(C)cc3)C2=O)cc1`, for which the MIC is more than 50 µg/mL in the test on Staphylococcus aureus (ATCC 25923, 24 h); more than 50 µg/mL against Aspergillus fumigatus; more than 50 µg/mL in the test on Escherichia coli (ATCC 9637, 24 h); 50 µg/mL (≈ 83.8 µM) in the test with Sporothrix schenckii; 25 µg/mL (≈ 41.9 µM) with Candida parapsilosis; more than 50 µg/mL against Cryptococcus neoformans. In addition, the MIC was more than 50 µg/mL in [1]; 25 µg/mL (≈ 41.9 µM) in the test with Candida albicans; more than 50 µg/mL against Pseudomonas aeruginosa (ATCC BAA-427, 24 h); more than 50 µg/mL with Klebsiella pneumoniae (ATCC 27736, 24 h).

Take `Nc1nc(=O)[nH]cc1F` [FLUCYTOSINE]: the MIC was more than 32 µg/mL in the test with Aspergillus fumigatus; more than 32 µg/mL in the test on Sporothrix schenckii; 0.13 µg/mL (≈ 1.01 µM) against Candida parapsilosis; 0.13 µg/mL (≈ 1.01 µM) in the test with Cryptococcus neoformans; more than 32 µg/mL in [1]; 0.25 µg/mL (≈ 1.94 µM) against Candida albicans.

On to `O=C1C(Sc2ccccc2)=C(Sc2ccccc2)C(=O)C(Sc2ccccc2)=C1Sc1ccccc1`, for which the MIC with Staphylococcus aureus (ATCC 25923, 24 h) was more than 50 µg/mL; against Aspergillus fumigatus, 50 µg/mL (≈ 92.5 µM); with Escherichia coli (ATCC 9637, 24 h), more than 50 µg/mL; against Sporothrix schenckii, 1.56 µg/mL (≈ 2.88 µM); against Candida parapsilosis it was 6.25 µg/mL (≈ 11.6 µM); with Cryptococcus neoformans, 12.5 µg/mL (≈ 23.1 µM). Also, the MIC is 0.78 µg/mL (≈ 1.44 µM) in test [1]; 12.5 µg/mL (≈ 23.1 µM) in the test on Candida albicans; more than 50 µg/mL in the test on Pseudomonas aeruginosa (ATCC BAA-427, 24 h); more than 50 µg/mL in the test on Klebsiella pneumoniae (ATCC 27736, 24 h).

As for `O=C1C(O)=C(Sc2ccccc2)C(=O)C(Sc2ccccc2)=C1Sc1ccccc1`, the MIC with Staphylococcus aureus (ATCC 25923, 24 h) is more than 50 µg/mL; in the test on Aspergillus fumigatus it was more than 50 µg/mL; against Escherichia coli (ATCC 9637, 24 h) it was more than 50 µg/mL; against Sporothrix schenckii it was 50 µg/mL (≈ 111 µM); in the test with Candida parapsilosis, 12.5 µg/mL (≈ 27.9 µM); with Cryptococcus neoformans, 12.5 µg/mL (≈ 27.9 µM). Moreover, the MIC in [1] is 50 µg/mL (≈ 111 µM); in the test with Candida albicans it was 12.5 µg/mL (≈ 27.9 µM); against Pseudomonas aeruginosa (ATCC BAA-427, 24 h), more than 50 µg/mL; with Klebsiella pneumoniae (ATCC 27736, 24 h), more than 50 µg/mL.

On to `Cc1ccc(SC2=C(O)C(=O)C(Sc3ccc(C)cc3)=C(Sc3ccc(C)cc3)C2=O)cc1`, for which the MIC is more than 50 µg/mL with Staphylococcus aureus (ATCC 25923, 24 h); more than 50 µg/mL in the test with Aspergillus fumigatus; more than 50 µg/mL against Escherichia coli (ATCC 9637, 24 h); more than 50 µg/mL against Sporothrix schenckii; 25 µg/mL (≈ 51 µM) in the test on Candida parapsilosis; 25 µg/mL (≈ 51 µM) against Cryptococcus neoformans. Besides, the MIC is 50 µg/mL (≈ 102 µM) in test [1]; 12.5 µg/mL (≈ 25.5 µM) in the test with Candida albicans; more than 50 µg/mL with Pseudomonas aeruginosa (ATCC BAA-427, 24 h); more than 50 µg/mL with Klebsiella pneumoniae (ATCC 27736, 24 h).

Consider `O=C1C(Cl)=C(N2CCOCC2)C(=O)C(Cl)=C1N1CCOCC1`, for which the MIC in the test with Staphylococcus aureus (ATCC 25923, 24 h) was 25 µg/mL (≈ 72 µM); against Aspergillus fumigatus, more than 50 µg/mL; against Escherichia coli (ATCC 9637, 24 h), more than 50 µg/mL; in the test with Sporothrix schenckii, 12.5 µg/mL (≈ 36 µM); with Candida parapsilosis, 12.5 µg/mL (≈ 36 µM); against Cryptococcus neoformans, 12.5 µg/mL (≈ 36 µM). Besides, the minimum inhibitory concentration (MIC) in [1] is 6.25 µg/mL (≈ 18 µM); in the test with Candida albicans, 12.5 µg/mL (≈ 36 µM); against Pseudomonas aeruginosa (ATCC BAA-427, 24 h), more than 50 µg/mL; against Klebsiella pneumoniae (ATCC 27736, 24 h), more than 50 µg/mL.

For `O=C1C(Cl)=C(Sc2ccccc2)C(=O)C(Sc2ccccc2)=C1Sc1ccccc1`, the MIC in the test on Staphylococcus aureus (ATCC 25923, 24 h) was 50 µg/mL (≈ 107 µM); against Aspergillus fumigatus, more than 50 µg/mL; with Escherichia coli (ATCC 9637, 24 h), more than 50 µg/mL; with Sporothrix schenckii, 50 µg/mL (≈ 107 µM); against Candida parapsilosis it was 25 µg/mL (≈ 53.5 µM); against Cryptococcus neoformans, 25 µg/mL (≈ 53.5 µM). In addition, the MIC in [1] was 50 µg/mL (≈ 107 µM); in the test with Candida albicans it was 25 µg/mL (≈ 53.5 µM); against Pseudomonas aeruginosa (ATCC BAA-427, 24 h), more than 50 µg/mL; in the test with Klebsiella pneumoniae (ATCC 27736, 24 h) it was more than 50 µg/mL.
